Measurements as given in ChEMBL document CHEMBL1137342 (J Med Chem, 2006).

Columns and labels:
[1] = target: D(2) dopamine receptor (Rattus norvegicus) (UniProt P61169); assay: Intrinsic activity at rat dopamine D2L receptor expressed in HEK293 cells assessed as inhibition of forskolin-stimulated cAMP production relative to dopamine; type: functional, cell-based
Method in brief: (§1)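 HEK293 cells stably expressing rat D2L, grown in DMEM with 5% fetal clone serum, 5% bovine calf serum and puromycin. Confluent monolayers were treated with ligands diluted in EBSS buffer (pH 7.4) with 5 µM forskolin and 500 µM IBMX. The reaction was stopped with 3% TCA. cAMP was measured in duplicate by [3H]cAMP competition with adrenal binding protein (2-3 h, 4 °C).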

D(2) dopamine receptor [2] = target: D(2) dopamine receptor (Rattus norvegicus, UniProt P61169); assay: Activity at rat dopamine D2L receptor expressed in HEK293 cells assessed as inhibition of forskolin-stimulated cAMP production; type: functional, cell-based; method in brief: as §1
Sequence of D(2) dopamine receptor (Rattus norvegicus, UniProt P61169) (P61169 whole entry): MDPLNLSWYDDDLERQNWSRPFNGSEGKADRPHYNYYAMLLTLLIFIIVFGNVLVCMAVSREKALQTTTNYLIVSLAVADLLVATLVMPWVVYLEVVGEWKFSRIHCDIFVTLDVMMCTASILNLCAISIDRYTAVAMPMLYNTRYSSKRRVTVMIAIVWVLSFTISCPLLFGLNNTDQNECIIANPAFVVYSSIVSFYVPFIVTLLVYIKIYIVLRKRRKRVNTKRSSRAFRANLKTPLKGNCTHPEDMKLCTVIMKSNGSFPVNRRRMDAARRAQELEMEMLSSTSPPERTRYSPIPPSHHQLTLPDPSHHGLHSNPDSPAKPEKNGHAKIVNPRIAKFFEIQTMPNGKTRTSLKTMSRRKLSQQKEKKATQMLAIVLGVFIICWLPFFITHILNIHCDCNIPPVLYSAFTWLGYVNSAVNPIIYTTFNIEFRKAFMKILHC

D(4) dopamine receptor [3] = target: T1, D(4) dopamine receptor (Homo sapiens, UniProt P21917); type: functional, cell-based, HEK293
T1 sequence (P21917 whole entry): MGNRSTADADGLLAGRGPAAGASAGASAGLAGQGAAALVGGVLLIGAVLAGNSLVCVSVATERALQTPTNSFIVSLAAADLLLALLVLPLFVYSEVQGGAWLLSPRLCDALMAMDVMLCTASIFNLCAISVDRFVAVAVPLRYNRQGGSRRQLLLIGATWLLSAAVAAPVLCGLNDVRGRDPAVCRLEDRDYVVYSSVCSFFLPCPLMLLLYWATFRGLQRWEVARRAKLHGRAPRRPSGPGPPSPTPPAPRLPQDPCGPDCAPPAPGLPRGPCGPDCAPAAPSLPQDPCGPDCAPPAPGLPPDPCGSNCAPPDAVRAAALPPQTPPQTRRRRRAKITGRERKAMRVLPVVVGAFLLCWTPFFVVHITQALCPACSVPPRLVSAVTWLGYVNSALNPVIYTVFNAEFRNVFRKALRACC

D(1A) dopamine receptor [4] = target: D(1A) dopamine receptor (Homo sapiens, UniProt P21728); assay: Activity at human dopamine D1 receptor expressed in HEK293 cells assessed as stimulation of cAMP production; type: functional, cell-based
Sequence of D(1A) dopamine receptor (Homo sapiens, UniProt P21728) (P21728 whole entry): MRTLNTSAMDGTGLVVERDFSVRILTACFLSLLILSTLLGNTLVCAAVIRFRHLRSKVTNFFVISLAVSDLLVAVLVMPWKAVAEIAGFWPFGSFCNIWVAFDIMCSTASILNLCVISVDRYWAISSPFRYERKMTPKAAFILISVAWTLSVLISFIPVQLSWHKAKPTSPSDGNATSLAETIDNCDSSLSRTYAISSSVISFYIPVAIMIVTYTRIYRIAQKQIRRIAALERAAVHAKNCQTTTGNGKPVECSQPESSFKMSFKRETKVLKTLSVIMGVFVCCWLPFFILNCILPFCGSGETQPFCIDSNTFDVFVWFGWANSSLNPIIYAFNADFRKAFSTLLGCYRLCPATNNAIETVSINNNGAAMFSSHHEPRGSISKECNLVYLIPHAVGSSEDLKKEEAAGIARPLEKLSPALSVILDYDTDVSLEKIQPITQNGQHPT

D(1A) dopamine receptor [5] = target: D(1A) dopamine receptor (Sus scrofa, UniProt P50130); assay: Displacement of [3H]SCH-23390 from dopamine D1-like receptor in porcine striata homogenate
Sequence of D(1A) dopamine receptor (Sus scrofa, UniProt P50130) (P50130 whole entry): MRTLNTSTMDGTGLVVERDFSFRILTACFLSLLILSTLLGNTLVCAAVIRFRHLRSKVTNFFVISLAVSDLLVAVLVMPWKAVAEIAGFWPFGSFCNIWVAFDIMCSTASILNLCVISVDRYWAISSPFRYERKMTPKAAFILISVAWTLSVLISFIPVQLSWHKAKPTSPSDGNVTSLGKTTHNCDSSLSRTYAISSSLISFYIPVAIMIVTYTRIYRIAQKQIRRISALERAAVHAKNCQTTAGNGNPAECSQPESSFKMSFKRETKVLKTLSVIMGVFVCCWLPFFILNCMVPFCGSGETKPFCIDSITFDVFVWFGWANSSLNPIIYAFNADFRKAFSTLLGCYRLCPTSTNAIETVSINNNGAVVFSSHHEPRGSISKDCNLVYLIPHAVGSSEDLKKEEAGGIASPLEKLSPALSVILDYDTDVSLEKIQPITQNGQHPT

D(4) dopamine receptor [6] = target: T1, D(4) dopamine receptor; assay: Binding affinity to human cloned dopamine D4 receptor
D(1B) dopamine receptor = D(1B) dopamine receptor (Homo sapiens, UniProt P21918); assay: Binding affinity to human cloned dopamine D5 receptor
Sequence of D(1B) dopamine receptor (P21918 whole entry): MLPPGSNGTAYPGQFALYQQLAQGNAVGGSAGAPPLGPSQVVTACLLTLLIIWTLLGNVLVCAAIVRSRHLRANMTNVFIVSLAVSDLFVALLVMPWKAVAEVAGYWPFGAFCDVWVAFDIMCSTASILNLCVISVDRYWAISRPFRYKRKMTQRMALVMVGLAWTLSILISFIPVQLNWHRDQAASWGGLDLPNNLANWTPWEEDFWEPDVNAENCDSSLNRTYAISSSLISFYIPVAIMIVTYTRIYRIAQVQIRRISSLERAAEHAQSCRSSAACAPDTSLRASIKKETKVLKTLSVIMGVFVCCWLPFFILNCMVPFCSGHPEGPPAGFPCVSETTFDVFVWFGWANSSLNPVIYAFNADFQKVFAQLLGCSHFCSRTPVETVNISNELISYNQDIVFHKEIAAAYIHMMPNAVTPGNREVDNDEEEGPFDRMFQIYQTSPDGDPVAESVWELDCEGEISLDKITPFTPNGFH

D(2) dopamine receptor [7] = target: D(2) dopamine receptor (Homo sapiens, UniProt P14416); assay: Binding affinity to human cloned dopamine D2 receptor
Sequence of D(2) dopamine receptor (Homo sapiens, UniProt P14416) (P14416 whole entry): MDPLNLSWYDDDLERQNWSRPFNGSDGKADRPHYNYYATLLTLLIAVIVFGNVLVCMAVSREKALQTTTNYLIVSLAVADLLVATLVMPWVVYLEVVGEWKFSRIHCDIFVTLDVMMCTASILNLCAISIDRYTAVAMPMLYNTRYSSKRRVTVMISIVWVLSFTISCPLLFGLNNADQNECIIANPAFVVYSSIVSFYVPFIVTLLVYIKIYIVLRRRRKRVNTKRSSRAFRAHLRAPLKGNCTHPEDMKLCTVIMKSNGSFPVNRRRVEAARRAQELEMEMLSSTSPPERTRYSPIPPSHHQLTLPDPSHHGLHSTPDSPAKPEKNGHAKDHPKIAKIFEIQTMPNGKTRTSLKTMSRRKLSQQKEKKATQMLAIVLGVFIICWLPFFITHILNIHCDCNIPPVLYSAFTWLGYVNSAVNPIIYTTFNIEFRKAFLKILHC

[8] = target: T2, Alpha-2A adrenergic receptor (Homo sapiens, UniProt P08913); assay: Binding affinity to human cloned adrenergic alpha 2A receptor
T2 sequence (P08913 whole entry): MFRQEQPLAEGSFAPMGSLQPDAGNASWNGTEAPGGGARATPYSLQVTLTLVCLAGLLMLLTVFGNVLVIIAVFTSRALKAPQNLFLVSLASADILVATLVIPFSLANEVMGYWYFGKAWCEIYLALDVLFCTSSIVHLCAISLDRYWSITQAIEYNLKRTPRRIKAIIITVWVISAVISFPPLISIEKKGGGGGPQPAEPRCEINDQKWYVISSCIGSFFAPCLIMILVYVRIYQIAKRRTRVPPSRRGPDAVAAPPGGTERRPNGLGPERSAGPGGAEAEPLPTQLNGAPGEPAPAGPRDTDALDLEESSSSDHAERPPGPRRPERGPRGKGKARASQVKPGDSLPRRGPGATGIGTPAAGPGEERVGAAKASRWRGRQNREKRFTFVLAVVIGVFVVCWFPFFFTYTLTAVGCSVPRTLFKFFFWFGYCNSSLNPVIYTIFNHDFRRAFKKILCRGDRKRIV

[9] = target: T3, Alpha-2C adrenergic receptor (Homo sapiens, UniProt P18825); assay: Binding affinity to human cloned adrenergic alpha 2C receptor receptor
T3 sequence (P18825 whole entry): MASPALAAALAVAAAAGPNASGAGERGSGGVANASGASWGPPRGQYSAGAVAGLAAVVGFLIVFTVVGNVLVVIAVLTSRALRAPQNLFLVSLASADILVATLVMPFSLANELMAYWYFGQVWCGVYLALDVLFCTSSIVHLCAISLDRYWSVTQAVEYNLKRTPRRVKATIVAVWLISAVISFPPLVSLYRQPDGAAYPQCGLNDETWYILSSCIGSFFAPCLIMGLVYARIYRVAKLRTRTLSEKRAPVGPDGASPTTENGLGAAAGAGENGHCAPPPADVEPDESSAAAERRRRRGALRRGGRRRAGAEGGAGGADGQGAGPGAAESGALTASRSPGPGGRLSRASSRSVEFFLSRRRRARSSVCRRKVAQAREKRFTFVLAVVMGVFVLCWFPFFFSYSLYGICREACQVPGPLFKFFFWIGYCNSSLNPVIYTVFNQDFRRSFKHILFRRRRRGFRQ

D(3) dopamine receptor = D(3) dopamine receptor (Homo sapiens, UniProt P35462); assay: Binding affinity to human cloned dopamine D3 receptor
Sequence of D(3) dopamine receptor (P35462 whole entry): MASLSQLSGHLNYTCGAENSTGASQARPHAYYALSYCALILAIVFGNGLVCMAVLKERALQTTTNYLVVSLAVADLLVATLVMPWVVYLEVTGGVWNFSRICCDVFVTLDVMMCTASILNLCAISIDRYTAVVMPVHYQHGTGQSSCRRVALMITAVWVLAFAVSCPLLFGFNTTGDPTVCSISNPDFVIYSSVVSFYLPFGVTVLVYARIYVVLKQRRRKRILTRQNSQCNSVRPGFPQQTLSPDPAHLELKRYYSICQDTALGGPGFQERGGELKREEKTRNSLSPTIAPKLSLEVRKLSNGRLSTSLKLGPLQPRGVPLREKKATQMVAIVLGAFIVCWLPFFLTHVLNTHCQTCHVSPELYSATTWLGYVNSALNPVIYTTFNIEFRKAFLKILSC

[10] = target: T4, Alpha-2B adrenergic receptor (Homo sapiens, UniProt P18089); assay: Binding affinity to human cloned adrenergic alpha 2B receptor receptor
T4 sequence (P18089 whole entry): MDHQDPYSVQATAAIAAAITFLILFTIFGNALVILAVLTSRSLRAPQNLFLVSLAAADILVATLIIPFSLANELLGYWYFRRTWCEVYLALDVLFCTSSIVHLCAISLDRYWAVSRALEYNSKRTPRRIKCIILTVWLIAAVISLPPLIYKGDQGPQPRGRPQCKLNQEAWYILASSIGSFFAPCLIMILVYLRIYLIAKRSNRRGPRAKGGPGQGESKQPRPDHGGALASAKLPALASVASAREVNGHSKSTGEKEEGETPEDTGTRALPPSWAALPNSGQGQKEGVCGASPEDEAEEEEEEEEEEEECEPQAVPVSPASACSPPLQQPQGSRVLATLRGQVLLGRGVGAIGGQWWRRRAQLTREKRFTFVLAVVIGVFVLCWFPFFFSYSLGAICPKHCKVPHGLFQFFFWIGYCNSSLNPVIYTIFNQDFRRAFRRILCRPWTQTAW

Sequence of D(2) dopamine receptor (Rattus norvegicus) (P61169 whole entry): as the sequence (P61169 whole entry) above

How did the Intrinsic activity [1] turn out when `CCCN1CCC[C@@H]2Cc3n[nH]cc3C[C@H]21` was run?
The Intrinsic activity was 95%.

For `Oc1cc2c(cc1O)[C@H]1c3ccccc3CN[C@@H]1CO2` (single isomer, unassigned), which EC50 (D(2) dopamine receptor [2]) is on record?
The EC50 was > 10000 nM.

And the EC50 (D(4) dopamine receptor [3])?
The EC50 was 95 nM.

How did the EC50 (D(1A) dopamine receptor [4]) turn out when `CCCN1Cc2ccccc2C2c3cc(O)c(O)cc3OCC21` (racemic) was run?
The EC50 was 1100 nM.

And the EC50 (D(2) dopamine receptor [2])?
The EC50 was 1600 nM.

And the Intrinsic activity [1]?
The Intrinsic activity was 92%.

And the Ki (D(1A) dopamine receptor [5])?
Its Ki is 330 nM.

And the EC50 (D(4) dopamine receptor [3])?
Its EC50 is 21 nM.

With `Oc1cc2c(cc1O)[C@H]1c3ccccc3CN[C@@H]1CC2` as the compound, how does the Intrinsic activity [1] read?
The Intrinsic activity was 70%.

What does the source list for `Oc1cc2c(cc1O)C1c3ccccc3CNC1CO2` (racemic) [DOXANTHRINE]?
Ki (D(4) dopamine receptor [6]): 90 nM; EC50 (D(2) dopamine receptor [2]): > 10000 nM; Ki (D(1B) dopamine receptor): 7 nM; Ki (D(2) dopamine receptor [7]): 1910 nM; Ki [8]: 180 nM; Ki [9]: 2 nM; Ki (D(3) dopamine receptor): 390 nM; Ki [10]: 10 nM; EC50 (D(4) dopamine receptor [3]): 110 nM

How did the Intrinsic activity [1] turn out when `NCCc1ccc(O)c(O)c1` was run?
Its Intrinsic activity is 100%.

For `Oc1cc2c(cc1O)[C@@H]1c3ccccc3CN[C@H]1CO2` (single isomer, unassigned), which EC50 (D(2) dopamine receptor [2]) is on record?
The EC50 was > 10000 nM.

What about the EC50 (D(4) dopamine receptor [3]) of the same compound?
Its EC50 is 230 nM.
